Measurements taken from ChEMBL document CHEMBL1124915, “Inhibitors of human renin. Cyclic peptide analogues containing a D-Phe-Lys-D-Trp sequence” (J Med Chem, 1990).

Columns and labels:
[1] = biological target: T1, Renin (Homo sapiens, UniProt P00797); experiment: Inhibition of human renin
T1 sequence (P00797 whole entry): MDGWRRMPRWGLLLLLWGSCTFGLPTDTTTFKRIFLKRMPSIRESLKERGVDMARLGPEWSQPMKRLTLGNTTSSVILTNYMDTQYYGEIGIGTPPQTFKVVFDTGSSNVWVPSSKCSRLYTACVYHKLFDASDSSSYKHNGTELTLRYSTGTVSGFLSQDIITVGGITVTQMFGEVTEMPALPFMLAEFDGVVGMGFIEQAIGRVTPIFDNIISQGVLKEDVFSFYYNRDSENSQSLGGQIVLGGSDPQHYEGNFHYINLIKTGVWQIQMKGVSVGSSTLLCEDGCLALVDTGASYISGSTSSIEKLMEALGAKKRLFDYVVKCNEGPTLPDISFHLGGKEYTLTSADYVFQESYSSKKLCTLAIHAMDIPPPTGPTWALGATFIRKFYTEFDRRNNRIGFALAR

[2] = biological target: T2, Renin (Homo sapiens) (UniProt P00797); experiment: Percent inhibition against human renin at the concentration of 10 uM
T2 sequence (whole entry): T1 sequence (P00797 whole entry)

[3] = biological target: T2, Renin (Homo sapiens); experiment: Percent inhibition against human renin at the concentration of 1 uM
[4] = biological target: T2, Renin (Homo sapiens); experiment: Percent inhibition against human renin at the concentration of 100 uM
How it was run: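 Each compound was tested twice at 100 µM against partially purified human renal renin with human plasma angiotensinogen in pH 7.0 phosphate buffer with protease inhibitors and 1% DMSO, for 120 min at 30 °C. Angiotensin I generation was quantified by radioimmunoassay and expressed as percent inhibition of the vehicle control rate.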

IC50 [1] | inhibition [4] | Compound | other results
2740 nM | – | CC(C)CCNC(=O)C(Cc1c[nH]c2ccccc12)NC(=O)[C@H](CCCCN)N1C(=O)CN[C@H](Cc2ccccc2)C(=O)N[C@@H](Cc2ccccc2)C1=O (stereo in doubt) | –
1500 nM | – | CC(C)CCNC(=O)C(Cc1c[nH]c2ccccc12)NC(=O)[C@H](CCCCN)N1C(=O)C(c2ccccc2)CCC(=O)N[C@@H](Cc2ccccc2)C1=O (stereo in doubt) | –
40000 nM | – | COC(=O)[C@H](CC(C)C)NC(=O)C(Cc1c[nH]c2ccccc12)NC(=O)[C@H](CSCNC(C)=O)NC(=O)[C@H](Cc1ccccc1)NC(=O)OC(C)(C)C (stereo in doubt) | –
31000 nM | – | COC(=O)[C@H](CC(C)C)NC(=O)C(Cc1c[nH]c2ccccc12)NC(=O)[C@H](CCCCN)NC(=O)[C@H](Cc1ccccc1)NC(=O)OCc1ccccc1 (stereo in doubt) | –
2300 nM | – | CC(C)CCNC(=O)C(Cc1c[nH]c2ccccc12)NC(=O)[C@H](CCCCN)N1C(=O)COCC(=O)N[C@@H](Cc2ccccc2)C1=O (stereo in doubt) | –
750 nM | – | CC(C)CCNC(=O)C(Cc1c[nH]c2ccccc12)NC(=O)[C@H](CCCCN)N1C(=O)CN[C@@H](Cc2ccccc2)C(=O)N[C@@H](Cc2ccccc2)C1=O (stereo in doubt) | –
3200 nM | – | COC(=O)[C@H](CC(C)C)NC(=O)C(Cc1c[nH]c2ccccc12)NC(=O)[C@H](CCCCN)N1C(=O)CC[C@H](NC(=O)OCc2ccccc2)C(=O)N[C@@H](Cc2ccccc2)C1=O (stereo in doubt) | –
1400 nM | – | CCC(C)CNC(=O)C(Cc1c[nH]c2ccccc12)NC(=O)[C@H](CCCCN)N1C(=O)[C@H](Cc2ccccc2)NC(=O)CCC(C)(C)C1=O (stereo in doubt) | –
240 nM | – | CC(C)CC(C)CNC(=O)C(Cc1c[nH]c2ccccc12)NC(=O)[C@H](CCCCN)N1C(=O)CC(C)CC(=O)N[C@@H](Cc2ccccc2)C1=O (stereo in doubt) | –
– | – | CC(C)CCNC(=O)C(Cc1c[nH]c2ccccc12)NC(=O)[C@H](CCCCN)N1C(=O)CCC(=O)N[C@@H](Cc2ccccc2)C1=O (stereo in doubt) | inhibition [2]: 53%
– | 88% | CC(C)CCNC(=O)C(Cc1c[nH]c2ccccc12)NC(=O)[C@H](CCCCN)N1C(=O)CN[C@H](CC(C)C)C(=O)N[C@@H](Cc2ccccc2)C1=O (stereo in doubt) | inhibition [3]: 10%
– | 66% | CC(C)CCNC(=O)C(Cc1c[nH]c2ccccc12)NC(=O)[C@H](CCCCN)N1C(=O)CSCC(=O)N[C@@H](Cc2ccccc2)C1=O (stereo in doubt) | –
– | 57% | CC(C)CCNC(=O)C(Cc1c[nH]c2ccccc12)NC(=O)[C@H](CCCCN)N1C(=O)[C@H](Cc2ccccc2)NC(=O)CN[C@H](Cc2ccccc2)C1=O (stereo in doubt) | –
– | 52% | CC(C)CCNC(=O)C(Cc1c[nH]c2ccccc12)NC(=O)[C@H](CCCCN)N1C(=O)[C@H](Cc2ccccc2)NCC(=O)N[C@@H](Cc2ccccc2)C1=O (stereo in doubt) | –
– | 63% | CCC(C)CNC(=O)C(Cc1c[nH]c2ccccc12)NC(=O)[C@H](CCCCN)N1C(=O)CC(C)(C)CC(=O)N[C@@H](Cc2ccccc2)C1=O (stereo in doubt) | –
– | – | CC[C@@H](C)[C@@H]1NCC(=O)N[C@@H](Cc2ccccc2)C(=O)N([C@@H](CCCCN)C(=O)NC(Cc2c[nH]c3ccccc23)C(=O)NCCC(C)C)C1=O (stereo in doubt) | inhibition [2]: 58%
– | 84% | CC[C@H](C)[C@@H]1NCC(=O)N([C@@H](CCCCN)C(=O)NC(Cc2c[nH]c3ccccc23)C(=O)NCCC(C)C)C(=O)[C@H](Cc2ccccc2)NC1=O (stereo in doubt) | inhibition [2]: 45%
